The sample as a whole holds a higher share of hits than the screen did.
V-ATPase pHluor = regulators of yeast V-ATPase proton pumping, primary screen, pHLuorin cytosolic pH fluorescence | S. cerevisiae | response, % at 10 µM | actives 0.37% (n = 350,000) | AID 504577, 2011; in the data active means response mostly above about 7.3%, no sharp cut-off; inactive means mostly below about 5.4%; further: actives read high
ABCB6 inh MLPCN = ABCB6 transporter inhibitors, primary screen, K562-ABCB6 cells, flow cytometry, MLPCN library; AID 602162, 2011; fluorescence ratio to DMSO, % at 10 µM; K562-ABCB6 porphyrin accumulation, 1 h; active compounds read low; ATP-binding cassette sub-family B member 6 (Homo sapiens), Q9NP58; actives 0.19% (n = 360,000);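 active means fluorescence ratio to DMSO below 75%, the collection mean minus 3 SD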;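 further: signal is porphyrin accumulated inside mitochondria; lower ratio means ABCB6 inhibition with less porphyrin fluorescence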
p-CIP stab down = p/CIP-EGFP fusion destabilizers, primary screen, fluorescence, F442A cells. actives 0.01% (n = 290,000). decrease of EGFP signal, % at 10 µM. 16 h;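 active means EGFP signal decrease of at least 30% at 10 µM or well 3 SD below plate mean, unless failing retest; inactive means the rest, including hits failing retest or dose response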
Dynein transport = inhibitors of GR-EGFP nuclear translocation, primary screen, dynein cargo transport inhibitor project, imaging, high-content, 3617.4 mouse cells. test concentration mostly 20 µM; stimulated with dexamethasone, 1 µM; active compounds read low. actives 0.47% (n = 220,000). z-score, hits read low. AID 1381, 2008;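 active means plate z-score of nuclear minus cytoplasmic receptor signal below a set negative limit, without overly bright fluorescence or cell loss, cut at about -3.5 in these data, passing the limit was not always enough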;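 further: z-score of nuclear minus cytoplasmic ring GR-EGFP intensity difference per well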
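medium = tetracycline-free induction medium containing charcoal-stripped FBS | probe or stimulus = dexamethasone, 1.0 µM final | timing = 48 h induction, then 1 h compound, then 30 min agonist, 37 °C | detection = automated 10x imaging of fixed Hoechst-stained cells | read-out basis = nuclear versus cytoplasmic GR-EGFP signal, averaged per well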
Cl transport mod = KCC2 cotransporter modulators, thallium flux, primary screen, cell-based, HEK293 KCC2, FluoZin-2 fluorescence, MLSMR | actives 2.2% (n = 190,000) | Solute carrier family 12 member 5 (Homo sapiens), Q9H2X9 | KCC2 cells, thallium flux FluoZin-2 fluorescence | B-score of Tl+ flux slope (higher = more flux/activation; lower = inhibition) at 10 µM;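 active means thallium flux slope and its plate-corrected score both differing from the plate sample mean at a set confidence after two filtering rounds, in either direction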;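 further: slope of fluorescence scaled to starting intensity during 10 to 20 s after thallium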
Hits are given with their value; - = inactive; . = not tested or not shown.

SMILES	V-ATPase pHluor	ABCB6 inh MLPCN	p-CIP stab down	Dynein transport	Cl transport mod
Nc1ccccc1C(=O)NNC1=C(C(=O)C(F)(F)F)CCC1	-	-	-	-	-
c1ccc(Oc2ccccc2-c2cc(NCCc3cccnc3)n3nccc3n2)cc1	.	-	.	.	.
Cc1ccc(/C=N/Nc2nc(Cl)c(Cl)cc2Cl)s1	-	-	-	-	7.61
Nc1ccc(C(=O)N2N=C(c3ccccc3)CC2(O)C(F)(F)F)cc1 (stereo not drawn)	-	-	-	.	.
CCOC(=O)c1[nH]c2ccc(OC)cc2c1NC(=O)CN1CCSCC1	24.9	-	-	-	.
COc1cc(/C=C2\S/C(=N/S(=O)(=O)c3ccc(C)cc3)NC2=O)c([N+](=O)[O-])cc1OC	-	-	-	-	-6.51
C(=C\c1ccncc1)/c1ccccc1	18	-	-	-	-
Cc1ccccc1C(=O)Nc1nc(=S)ss1	-	-	-	-	10.7
CCOC(=O)c1c(NC(=S)NCCc2ccccc2)sc2c1CC(C(C)C)OC2 (stereo not drawn)	-	-	-	-	8.93
COc1ccccc1C(=O)NC(=S)NNC(=O)c1sc2ccccc2c1Cl	-	-	-	-	33.6
COc1c(OC)c(O)c2c(=O)c(O)c(-c3ccccc3)oc2c1OC	-	-	-	-	51.6
C=CCN1CCCC1CNC(=O)c1cc2[nH]nnc2cc1OC (stereo not drawn)	15.1	-	.	.	.
Cc1cc(C(F)(F)F)c2c(=O)[nH]c(=O)n(Cc3ccccc3)c2n1	-	-	-	-	-4.33
CCc1cc(-c2n[nH]c(=S)n2C(C)c2ccccc2)cs1 (stereo not drawn)	-	-	-	-	3.91
CCN(Cc1cc(=O)n2ccsc2n1)Cc1nc2ccccc2c(=O)[nH]1	-	-	-	-	-
NC(=O)CSc1nccn1Cc1ccccc1	-	-	-	-	-
CC(NC(=O)CSc1nc2ccccc2n1C)c1ccccc1 (stereo not drawn)	-	-	-	.	.
CN1CCN(C(=O)CSc2nc(-c3ccco3)cc(C(F)(F)F)n2)CC1	-	-	-	-	-
COc1ccccc1-n1cc(-c2ccc([N+](=O)[O-])cc2)[nH]c1=S	-	-	-	-	-
COc1ccc(NC(=O)C(=O)NNC(=O)c2cccs2)c(OC)c1	-	-	-	-	10.8
N#CC1C(=O)NC(=O)C(C#N)C12CCCc1sccc12 (stereo not drawn)	-	-	.	.	.
CC(c1ccccc1)n1c(-c2ccc(C(C)(C)C)cc2)n[nH]c1=S (stereo not drawn)	-	-	-	.	.
O=C1c2oc3ccc(Cl)cc3c(=O)c2C(c2ccco2)N1CCN1CCOCC1 (stereo not drawn)	-	-	-	-	5.62
CN(C)S(=O)(=O)c1cccc(NC(=S)Nc2ccc(Cl)cc2Cl)c1	-	-	-	-	5.45
COc1ccc(N(CC(=O)NCCc2ccccc2)C(=O)c2csnn2)cc1	-	-	-	.	.
SMILES	V-ATPase pHluor	ABCB6 inh MLPCN	p-CIP stab down	Dynein transport	Cl transport mod
NCCC(=O)NCCc1cnc[nH]1	22.8	-	.	.	.
COc1ccc(NC(=O)NNC(=O)c2ccc3ccccc3c2)cc1OC	-	-	-	.	.
COc1ccc(NC(=O)C(=O)NNC(=O)c2cccs2)cc1	-	-	-	-	12.5
CCN(CC)S(=O)(=O)c1ccc2oc(C(=O)N3CCCCCC3)c(C)c2c1	-	-	38.5	-	-
COc1ccccc1C(=O)NNC(=S)NC(=O)c1sc2ccccc2c1Cl	-	-	-	-	19.7
C=CCSc1nnc(NC(=O)c2nc(SCC)ncc2Cl)s1	-	-	-	-	.
Cc1cc(O)c2c(c1)C(=O)[C@@]13Oc4c5c(c(O)c6c(O)cc(C)cc46)C(=O)C[C@H](O)[C@H]5[C@@H]1[C@@H](O)CC(=O)C3=C2O	-	-	.	.	.
CC(C)(COC(=O)c1ccccc1)N1CC2CCC(C1)O2	19.3	-	.	.	.
O=C1COc2ccc(N3C(=O)C=CC3=O)cc2N1	.	.	-	-4.02	-
Cc1cc(C)cc(NC(=S)N2CCC(NC(=O)C3CC3)CC2)c1	14.9	-	-	.	.
COc1ccc(NS(=O)(=O)c2ccc3c(c2)CCC(=O)N3)c(OC)c1	18.5	-	-	-	-
CCCc1cc(=O)oc2cc(OCc3nn[nH]n3)ccc12	-	-	-	-	-
CC(C)n1nnnc1-c1cccc(Cl)c1	-	-	-	-	-
FC(F)(F)c1ccc2c(c1)N1CCCC1CN2 (stereo not drawn)	-	-	-	-	.
Cc1cc(C)cc(N=Cc2ccc([N+](=O)[O-])s2)c1	112.0	-	-	-	-
O=C(c1ccc(COc2ccccc2Cl)o1)N1CCCC1	-	-	-	-	-
CC(C1=C(CCN(C)C)Cc2ccccc21)c1ccccn1 (stereo not drawn)	-	-	.	.	.
CCCC1CCC(c2ccc(OCC)cc2)=CC1=O (stereo not drawn)	-	-	-	.	.
CCOC(=O)N1CCC(NC(=O)c2oc3c(F)cccc3c2C)CC1	-	-	-	.	.
CCOC(=O)C(NC(=O)c1ccccc1)=C1CCCCC1	-	-	-	-	.
Fc1cccc2sc(Nc3nnc(-c4ccco4)o3)nc12	-	-	-	-	32.9
COc1ccc(CN2CCCCCC2)cc1Br	-	-	-	.	.
O=C(Nc1ccccc1C(=O)O)c1ccc(NC(=O)c2ccc(Br)o2)cc1	-	-	-	-	-
CCS(=O)(=O)NCC(c1cccnc1)N1CCN(c2ccccc2)CC1 (stereo not drawn)	20.6	-	-	-	-
Cn1c(=O)c(C(=O)CCl)c(N)n(Cc2ccccc2)c1=O	-	-	-	-	-
SMILES	V-ATPase pHluor	ABCB6 inh MLPCN	p-CIP stab down	Dynein transport	Cl transport mod
CCCCNC(=O)CC1N=C2c3ccccc3N=C(SCC(=O)Nc3ccc(OC)cc3)N2C1=O (stereo not drawn)	-	-	45.9	-	-
O=C(Nc1ccccc1C(=O)N/N=C/c1ccco1)c1ccccc1	-	-	-	-	7.8
CCCS(=O)(=O)NC(=O)C1(C)CCCN(C(=O)c2cccc(C)c2C)C1 (stereo not drawn)	.	-	.	.	.
COC(=O)c1ccc(CNC(=O)/C=C/[C@H]2O[C@@H](n3cc(C)c(=O)[nH]c3=O)C[C@@H]2O)cc1	.	-	.	.	.
CN(C)CC(CCC(CN(C)C)C(=O)c1ccccc1)C(=O)c1ccccc1 (stereo not drawn)	-	-	-	-5	-
Cc1oc(-c2cccc(C(F)(F)F)c2)nc1CN1CCOCC1	-	-	-	-	-
Cc1ccc(C(=O)/C=C/c2ccc(F)cc2)o1	-	-	-	-	-
CC(C)C[C@@H](COCc1cccc(C(F)(F)F)c1)N1CCN(C(=O)c2ccc(C(F)(F)F)cc2)CCC1=O	.	-	.	.	.
